# In ChEMBL document CHEMBL1142276, “Synthesis, cannabinoid receptor affinity, and molecular modeling studies of substituted 1-aryl-5-(1H-pyrrol-1-yl)-1H-pyrazole-3-carboxamides” (J Med Chem, 2008):
# Calls of active or inactive are those of the source. The calls are words filed in the database; no cut-off is given here.
# What was measured:
# [1] = molecular target: Cannabinoid receptor 2 (Homo sapiens, UniProt P34972); assay: Displacement of [3H]CP-55940 from human recombinant CB2 receptor expressed in HEK cells; assay type: cell-based, HEK293
# Cannabinoid receptor 2, sequence (P34972 whole entry): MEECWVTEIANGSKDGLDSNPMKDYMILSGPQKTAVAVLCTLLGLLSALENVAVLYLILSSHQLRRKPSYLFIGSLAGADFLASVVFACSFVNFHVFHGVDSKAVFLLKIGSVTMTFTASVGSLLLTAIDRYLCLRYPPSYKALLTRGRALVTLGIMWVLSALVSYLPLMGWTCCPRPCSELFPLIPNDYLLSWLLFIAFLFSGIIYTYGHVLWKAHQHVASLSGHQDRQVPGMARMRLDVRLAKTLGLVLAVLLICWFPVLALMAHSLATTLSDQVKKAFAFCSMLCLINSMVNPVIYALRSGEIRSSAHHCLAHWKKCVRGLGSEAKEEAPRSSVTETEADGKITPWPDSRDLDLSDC
# Outline: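 Membranes came from HEK cells transfected with human CB2. IC50 values were converted to Ki by Cheng-Prusoff. Values are means of at least three experiments, each in duplicate.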
# [2] = species: Homo sapiens; assay: Ratio of Ki for human recombinant CB2 receptor to human recombinant CB1 receptor
# [3] = molecular target: Cannabinoid receptor 1 (Homo sapiens, UniProt P21554); assay: biochemical; assay type: cell-based, HEK293
# Cannabinoid receptor 1 (Homo sapiens, UniProt P21554), sequence (P21554 whole entry): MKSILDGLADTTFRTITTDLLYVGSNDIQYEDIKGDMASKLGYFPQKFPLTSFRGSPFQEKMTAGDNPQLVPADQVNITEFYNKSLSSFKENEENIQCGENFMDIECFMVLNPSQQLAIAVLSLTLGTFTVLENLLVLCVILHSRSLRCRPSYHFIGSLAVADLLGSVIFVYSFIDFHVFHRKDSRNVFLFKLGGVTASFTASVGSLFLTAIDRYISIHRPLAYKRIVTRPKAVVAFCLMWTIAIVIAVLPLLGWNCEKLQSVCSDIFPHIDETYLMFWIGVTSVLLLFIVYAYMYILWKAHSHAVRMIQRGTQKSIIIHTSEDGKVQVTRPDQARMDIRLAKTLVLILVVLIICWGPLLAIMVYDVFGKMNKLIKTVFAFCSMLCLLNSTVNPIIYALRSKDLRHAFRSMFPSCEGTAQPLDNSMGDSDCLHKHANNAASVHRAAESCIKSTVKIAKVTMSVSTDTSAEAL
# [4] = molecular target: Cannabinoid receptor 1 (Mus musculus) (UniProt P47746); assay: Activity at mouse CB1 receptor in mouse N18TG2 cells assessed as inhibition of forskolin-induced cAMP formation at 200 to 300 nM; assay type: functional, cell-based
# Cannabinoid receptor 1 (Mus musculus), sequence (P47746 whole entry): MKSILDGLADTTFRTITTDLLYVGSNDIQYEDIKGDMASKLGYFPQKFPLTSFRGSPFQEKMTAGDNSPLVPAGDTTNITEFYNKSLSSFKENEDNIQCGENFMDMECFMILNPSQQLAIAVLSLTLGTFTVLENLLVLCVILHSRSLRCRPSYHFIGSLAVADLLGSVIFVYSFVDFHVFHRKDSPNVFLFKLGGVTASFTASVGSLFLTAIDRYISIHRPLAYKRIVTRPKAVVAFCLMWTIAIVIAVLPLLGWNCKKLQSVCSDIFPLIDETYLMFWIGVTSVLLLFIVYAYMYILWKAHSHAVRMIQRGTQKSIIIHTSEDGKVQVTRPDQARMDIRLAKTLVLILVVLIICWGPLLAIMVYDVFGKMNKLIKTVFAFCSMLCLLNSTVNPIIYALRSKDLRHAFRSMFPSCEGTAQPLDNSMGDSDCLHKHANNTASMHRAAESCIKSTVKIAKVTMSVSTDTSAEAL
# Outline: (§1)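 Intact confluent mouse N18TG2 neuroblastoma cells were stimulated for 10 min at 37 °C with 1 µM forskolin in serum-free DMEM with 20 mM HEPES, 0.1 mg/mL BSA and 0.1 mM IBMX. Compounds were given at various concentrations, with vehicle 0.1% methanol. Cells were then extracted with ethanol and cAMP was measured by kit.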
# [5] = molecular target: Cannabinoid receptor 1 (Mus musculus, UniProt P47746); assay: Activity at mouse CB1 receptor in mouse N18TG2 cells assessed as forskolin-induced cAMP formation; assay type: functional, cell-based; outline: as §1
# Cannabinoid receptor 1 (Mus musculus, UniProt P47746), sequence (P47746 whole entry): as above
# [6] = molecular target: Cannabinoid receptor 1 (Mus musculus) (UniProt P47746); assay: Antagonist activity at mouse CB1 receptor in mouse N18TG2 cells assessed as forskolin-induced cAMP formation in presence of WIN-55212-2; assay type: functional, cell-based
# Outline: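 Intact confluent N18TG2 cells were exposed to compound with or without the CB1 agonist WIN55,212-2 at 100 nM, in the presence and absence of 1 µM forskolin. Incubation was 10 min at 37 °C in serum-free DMEM with HEPES, BSA and IBMX, vehicle 0.1% methanol. cAMP in ethanol extracts was quantified by kit.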
Compound,Ki [1] [nM],IC50 ([1]; read-out: IC50) [nM],Ratio Ki [2],IC50 [3] [nM],Ki [3] [nM],Activity [4],EC50 [5] [nM],Activity [6],IC50 ([1]; hek293)
Cc1c(C(=O)NCc2ccc(Cl)c(Cl)c2)nn(-c2ccc(Cl)cc2Cl)c1-n1c(C)ccc1C,3940,5000,141,50,28,inactive,25,,
Cc1c(C(=O)NC2CCCCC2)nn(-c2ccc(Cl)c(Cl)c2)c1-n1cccc1,1.7,2.2,0.3,10,5.6,inactive,1,Active,
O=C(NN1CCCCC1)c1cc(-n2cccc2)n(-c2ccc(Cl)cc2)n1,> 3940,,,,,,,,
Cc1c(C(=O)NN2CCCCC2)nn(-c2c(Cl)cc(Cl)cc2Cl)c1-n1cccc1,> 3940,> 5000,> 2.19,3200,1800,,,,
Cc1c(C(=O)NN2CCCCC2)nn(-c2c(Cl)cc(Cl)cc2Cl)c1-n1c(C)ccc1C,> 3940,> 5000,> 35.8,200,110,,,,
Cc1c(C(=O)NN2CCCCC2)nn(-c2ccc(Cl)cc2Cl)c1-n1cccc1,1730,200,0.94,3300,1850,,,,
Cc1c(C(=O)NC2CCCCC2)nn(-c2ccc(Cl)cc2Cl)c1-n1c(C)ccc1C,87,110,2.07,74,42,,,,
Cc1c(C(=O)NN2CCCCC2)nn(-c2ccc(Cl)c(Cl)c2)c1-n1cccc1,20,25,,,,,,,
Cc1c(C(=O)NN2CCCCC2)nn(-c2ccc(Cl)cc2)c1-n1cccc1,2180,2770,19.8,200,110,,,,
Cc1c(C(=O)NN2CCCCC2)nn(-c2ccc(Cl)cc2Cl)c1-n1c(C)ccc1C,980,1240,25.8,67,38,,,,
Cc1nn(-c2ccc(Cl)cc2)c(-n2cccc2)c1C(=O)NN1CCCCC1,> 3940,,,> 5000,> 2820,,,,
Cc1c(C(=O)NC2CCCCC2)nn(-c2c(Cl)cc(Cl)cc2Cl)c1-n1c(C)ccc1C,390,500,,,,,,,
Cc1c(C(=O)NCc2ccc(Cl)c(Cl)c2)nn(-c2ccc(Cl)c(Cl)c2)c1-n1cccc1,150,190,,,,,,,
Cc1nn(-c2ccc(Cl)cc2)c(-n2cccc2)c1C(=O)NCc1ccc(Cl)c(Cl)c1,> 3940,,,,,,,,
Cc1c(C(=O)NCC2CCCCC2)nn(-c2ccc(Cl)cc2)c1-n1cccc1,390,500,3.55,200,110,,,,
Cc1c(C(=O)NCc2ccc(Cl)c(Cl)c2)nn(-c2ccc(Cl)c(Cl)c2)c1-n1c(C)ccc1C,1370,1740,4.89,500,280,,,,
O=C(NN1CCCCC1)c1cc(-n2cccc2)n(-c2ccccc2)n1,> 3940,,,> 5000,> 2820,,,,

Compound,Ki [1] [nM],IC50 ([1]; read-out: IC50) [nM],Ratio Ki [2],IC50 [3] [nM],Ki [3] [nM],Activity [4],EC50 [5] [nM],Activity [6],IC50 ([1]; hek293)
Cc1c(C(=O)NCc2ccc(Cl)c(Cl)c2)nn(-c2c(Cl)cc(Cl)cc2Cl)c1-n1cccc1,> 3940,> 5000,,,,,,,
Cc1c(C(=O)NN2CCCCC2)nn(-c2ccc(F)cc2F)c1-n1c(C)ccc1C,> 3940,> 5000,,,,,,,
Cc1c(C(=O)NC2CCCCC2)nn(-c2ccc(F)cc2F)c1-n1c(C)ccc1C,570,720,,,,,,,
Cc1c(C(=O)NC2CCCCC2)nn(-c2ccc(Cl)cc2Cl)c1-n1cccc1,64,81,1.14,100,56,,,,
N#Cc1c(C(=O)NN2CCCCC2)nn(-c2ccccc2)c1-n1cccc1,> 3940,,,> 5000,> 2820,,,,
Cc1c(C(=O)NC2CCCCC2)nn(-c2ccc(Cl)c(Cl)c2)c1-n1c(C)ccc1C,1.3,1.7,0.093,25,14,,,,
N#Cc1c(C(=O)NN2CCCCC2)nn(-c2ccc(Cl)cc2)c1-n1cccc1,> 3940,,> 1.4,5000,2820,,,,
Cc1c(C(=O)NCc2ccc(Cl)c(Cl)c2)nn(-c2ccc(F)cc2F)c1-n1cccc1,390,500,,,,,,,
Cc1c(C(=O)NN2CCCCC2)nn(-c2ccc(Cl)c(Cl)c2)c1-n1c(C)ccc1C,29,37,,,,,,,
Cc1c(C(=O)NCc2ccc(Cl)c(Cl)c2)nn(-c2ccc(Cl)cc2Cl)c1-n1cccc1,510,650,,,,,,,
N#Cc1c(C(=O)NCc2ccc(Cl)c(Cl)c2)nn(-c2ccccc2)c1-n1cccc1,> 3940,> 5000,,,,,,,
Cc1c(C(=O)NN2CCCCC2)nn(-c2ccc(F)cc2F)c1-n1cccc1,2400,3000,,,,,,,
Cc1c(C(=O)NN2CCOCC2)nn(-c2ccc(F)cc2F)c1-n1cccc1,> 3940,> 5000,,> 5000,> 2820,,,,
Cc1c(C(=O)NCc2ccc(Cl)c(Cl)c2)nn(-c2ccc(F)cc2F)c1-n1c(C)ccc1C,> 3940,> 5000,> 113,62,35,,> 60,,
O=C(NC1CCCCC1)c1cc(-n2cccc2)n(-c2ccc(Cl)cc2)n1,1750,2220,6.25,500,280,,,,
Cc1c(C(=O)NN2CCCCC2)nn(-c2ccccc2)c1-n1cccc1,> 3940,,,> 5000,> 2820,,,,Not Active
Cc1c(C(=O)NC2CCCCC2)nn(-c2ccc(F)cc2F)c1-n1cccc1,65,83,,,,,,,
